Measured values taken from the array DNA melting data of Ke et al. (doi:10.1101/2024.01.08.574731).

Columns and labels:
[1] = melting temperature; fluorescence melt of hairpins on a sequencing array, two-state fit, raised by 9.35 °C to match UV melts; conditions: sodium 0.088 M
Summary of the method: (§1)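 Melting temperature and folding enthalpy were obtained by bootstrapped two-state fitting. Fits used Cy3 fluorescence of library hairpins with annealed Cy3 and quencher oligos on a sequenced MiSeq flow cell, imaged in 50 mM Na-HEPES pH 8.0, 25 mM NaCl in 2.5 °C steps up to 60 °C and normalised to pre-quench Cy3 and control constructs. Four replicates were combined by inverse-variance weighting, and fitted temperatures were raised by 9.35 °C to match UV melts.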

[2] = folding enthalpy; higher = less favourable; fluorescence melt of hairpins on a sequencing array, two-state fit; conditions: sodium 0.088 M
Summary of the method: as §1

| Sequence | Tm [1] | folding enthalpy [2] |
| --- | --- | --- |
| GGAATTGGAAACAATTTC (.(((((....))))).) | 39.5 °C | -32.8 kcal/mol |
| GATCAATAACTTGATC ((((((....)))))) | 39.4 °C | -31.6 kcal/mol |
| GATAGGCGAAAGCCATC (((.(((....)))))) | 40.3 °C | -12.6 kcal/mol |
| GATCAGATGCTGATC ((((((...)))))) | 49.4 °C | -30.6 kcal/mol |
| CGTACGGAAACGTCAACG ((((((....)))..))) | 32.2 °C | -13.5 kcal/mol |
| GTCTGCGAAAGCAAGGAC ((((((....)))..))) | 43.2 °C | -17.5 kcal/mol |
| GATTGCGAAAGCACATC ((((((....))).))) | 40.1 °C | -19.3 kcal/mol |
| GTAGGAGGAAACTCCTGC (.(((((....))))).) | 46.8 °C | -22.3 kcal/mol |
| GGATCCGAAAGGACTTCC ((((((....)))..))) | 37.5 °C | -19.5 kcal/mol |
| GTGATAACGAAAGTTCAC (((..(((....)))))) | 37.5 °C | -15.1 kcal/mol |
| GACGACGGAAACACCGTC ((((..(....)..)))) | 38.2 °C | -13.2 kcal/mol |
| GGAGACCGAAAGGTATCC (((.(((....))).))) | 61.4 °C | -41.4 kcal/mol |
| GATCTGCCCCCAGATC ((((((....)))))) | 48.3 °C | -34.5 kcal/mol |
| CGAGCGGAAACGCCATCG ((((((....)))..))) | 31.9 °C | -12.5 kcal/mol |
| GGGAGGCGAAAGCCCCCC (((.(((....))).))) | 64.8 °C | -17.2 kcal/mol |
| GTCTACGCGAAAGCGGAC (((..(((....)))))) | 41.3 °C | -12.7 kcal/mol |
| GATCGGAAAACCGATC ((((((....)))))) | 51.2 °C | -35.5 kcal/mol |
| GATCGATACGTCGATC ((((((....)))))) | 54.5 °C | -38.6 kcal/mol |
| GCGGGACGCCGC ((((....)))) | 66.2 °C | -13.9 kcal/mol |
| GTTGCGGGAAACCGCAGC (.(((((....))))).) | 56.4 °C | -14.2 kcal/mol |
| GTCTTCGGAAACGAAGGC (.(((((....))))).) | 53.8 °C | -32.9 kcal/mol |
| GTTCGCGAAAGCGTAAAC ((((((....)))..))) | 31.9 °C | -10.3 kcal/mol |
| GCGGCCATCCGC ((((....)))) | 60 °C | -18.5 kcal/mol |
| GCGACGAGTCGC ((((....)))) | 60.6 °C | -36.6 kcal/mol |

| Sequence | Tm [1] | folding enthalpy [2] |
| --- | --- | --- |
| GCGGAACCGAAAGGTCGC (((..(((....)))))) | 54.7 °C | -27.7 kcal/mol |
| GCCGGTACGAAAGTAGGC (((..(((....)))))) | 48.7 °C | -24.7 kcal/mol |
| GATCTTTGCAAAGATC ((((((....)))))) | 50.9 °C | -57.2 kcal/mol |
| CGGACCCGGAAACGGCCG (((..(((....)))))) | 38.9 °C | -18.8 kcal/mol |
| GCTTGGGGAAACCTAGGC ((.(.((....)).).)) | 32.3 °C | -23.5 kcal/mol |
| GCATACGAAAGTATTTGC ((((((....)))..))) | 32.9 °C | -17.1 kcal/mol |
| GCAGACGAAAGTCTCTGC ((((((....)))..))) | 44.1 °C | -14.8 kcal/mol |
| GCCCTAGAAATAGGGC ((((((....)))))) | 59.1 °C | -37.2 kcal/mol |
| GTGGGCGGAAACGTCCAC ((((.((....)).)))) | 64.7 °C | -41.7 kcal/mol |
| GTCGTAGGAAACTATGGC (.(.(((....))).).) | 32 °C | -17.8 kcal/mol |
| GCGGACACCGC ((((...)))) | 56.2 °C | -26.3 kcal/mol |
| GCTGCGCGAAAGCACCGC ((.(.((....)).).)) | 41.3 °C | -21.4 kcal/mol |
| GCAGCGCGAAAGCTTTGC (((..((....))..))) | 37.4 °C | -16.7 kcal/mol |
| GCCAAGCGAAAGCCAGGC (((..((....))..))) | 54.5 °C | -22.2 kcal/mol |
| GCGGAACCCGC ((((...)))) | 53.8 °C | -20.8 kcal/mol |
| GCAAACGAAAGTTCTGC ((((((....))).))) | 37.2 °C | -20.5 kcal/mol |
| GCATCAGAAATGATGC ((((((....)))))) | 57.9 °C | -38.7 kcal/mol |
| GGCTTGGAAACAAGCC ((((((....)))))) | 66.6 °C | -31.2 kcal/mol |
| GCAGCGCGAAAGCTCAGC ((.(.((....)).).)) | 39.9 °C | -10.6 kcal/mol |
| GCGAGCAATCGC ((((....)))) | 62.2 °C | -23.8 kcal/mol |
| GCCGCAGGAAACTGTGGC (((.(((....))).))) | 60.3 °C | -39.4 kcal/mol |
| GAGCACGAAAGTGGCCTC ((((((....)))..))) | 42 °C | -14 kcal/mol |
| CGTTCGGAAACGACCACG ((((((....)))..))) | 27.3 °C | -8.89 kcal/mol |
| GAAGCAGGAAACTGCCTC ((.((((....)))).)) | 34.5 °C | -13.2 kcal/mol |

| Sequence | Tm [1] | folding enthalpy [2] |
| --- | --- | --- |
| GTCCGCGAAAGCGAAGAC ((((((....)))..))) | 45.4 °C | -17.4 kcal/mol |
| GTTGGACCGAAAGGTAAC (((..(((....)))))) | 35.8 °C | -20 kcal/mol |
| GTTACGAAAGTAAC (((((....))))) | 54.7 °C | -30 kcal/mol |
| GTACTCGGAAACGAGTGC (.(((((....))))).) | 54.5 °C | -41 kcal/mol |
| GATCGTGCACACGATC ((((((....)))))) | 64.7 °C | -41.3 kcal/mol |
| GATCCTAGATAGGATC ((((((....)))))) | 50.8 °C | -36.1 kcal/mol |
| GATCCGACGGCGGATC ((((((....)))))) | 57.8 °C | -48 kcal/mol |
| GATCGTCTCGACGATC ((((((....)))))) | 65.3 °C | -40.9 kcal/mol |
| GCAGTTGGAAACGACTGC (((((.(....).))))) | 55.3 °C | -39.5 kcal/mol |
| GACCCGGGAAACCGGATC ((.((((....)))).)) | 43.2 °C | -16.3 kcal/mol |
| GGGCACGAAAGTGCGCCC ((((((....)))..))) | 54.9 °C | -11.8 kcal/mol |
| GATCCGCTTCGGATC ((((((...)))))) | 58.6 °C | -39 kcal/mol |
| GCTTAGCGAAAGCTAGGC ((.((((....)))).)) | 60.4 °C | -28.3 kcal/mol |
| GTGCCTCGAAAGAGTCAC (((.(((....))).))) | 50.4 °C | -29.5 kcal/mol |
| GTGGGACCGAAAGGTCAC (((..(((....)))))) | 64.2 °C | -19.5 kcal/mol |
| GGTATTCGAAAGAAGACC (((.(((....))).))) | 50.8 °C | -43.2 kcal/mol |
| GCGAACGTCGC ((((...)))) | 45.8 °C | -18.8 kcal/mol |
| GTTGCCGAAAGGCATAAC ((((((....)))..))) | 36.8 °C | -9 kcal/mol |
| GGATAGGGAAACCTACCC ((.((((....)))).)) | 35.2 °C | -21.9 kcal/mol |
| GATCCGACACCGGATC ((((((....)))))) | 55.4 °C | -37.4 kcal/mol |
| GGGTGCGAAAGCAATCCC ((((((....)))..))) | 50.6 °C | -21.8 kcal/mol |
| GTGACAGGAAACTGTTGC (..((((....))))..) | 37.3 °C | -20.8 kcal/mol |
